Columns and labels:
Progesterone receptor [1] = biological target: T1, Progesterone receptor (Homo sapiens, UniProt P06401); assay: Antagonistic activity was determined in Human progesterone receptor(hPR) of CV-1 cells in cotransfection assay.; assay type: functional, cell-based
T1 sequence (P06401 whole entry): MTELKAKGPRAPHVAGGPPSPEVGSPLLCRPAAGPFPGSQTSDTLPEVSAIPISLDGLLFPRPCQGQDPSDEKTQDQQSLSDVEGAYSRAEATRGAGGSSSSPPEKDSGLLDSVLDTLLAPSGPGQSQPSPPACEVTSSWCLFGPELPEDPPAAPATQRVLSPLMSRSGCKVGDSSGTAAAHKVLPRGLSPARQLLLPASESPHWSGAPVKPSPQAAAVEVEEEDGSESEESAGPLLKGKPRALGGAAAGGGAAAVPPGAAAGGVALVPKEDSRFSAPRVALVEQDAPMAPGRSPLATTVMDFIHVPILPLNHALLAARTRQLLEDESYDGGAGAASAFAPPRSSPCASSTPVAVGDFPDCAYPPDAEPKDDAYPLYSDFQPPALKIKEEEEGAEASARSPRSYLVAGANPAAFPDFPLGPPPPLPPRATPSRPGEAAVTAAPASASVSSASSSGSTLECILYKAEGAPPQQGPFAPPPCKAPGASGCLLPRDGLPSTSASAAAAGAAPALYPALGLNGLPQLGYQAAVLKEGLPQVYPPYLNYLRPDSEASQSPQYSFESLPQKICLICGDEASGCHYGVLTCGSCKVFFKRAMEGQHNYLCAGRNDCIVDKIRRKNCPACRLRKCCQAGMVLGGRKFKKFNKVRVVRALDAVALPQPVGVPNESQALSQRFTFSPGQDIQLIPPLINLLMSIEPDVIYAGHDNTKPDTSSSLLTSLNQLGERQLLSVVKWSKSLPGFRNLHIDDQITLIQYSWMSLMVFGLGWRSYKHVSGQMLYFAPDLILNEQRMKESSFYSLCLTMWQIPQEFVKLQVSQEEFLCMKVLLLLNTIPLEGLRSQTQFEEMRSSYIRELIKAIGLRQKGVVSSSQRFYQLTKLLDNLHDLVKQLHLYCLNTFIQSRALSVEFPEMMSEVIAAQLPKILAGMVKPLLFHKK

Androgen receptor [2] = biological target: T2, Androgen receptor (Homo sapiens, UniProt P10275)
T2 sequence (P10275 whole entry): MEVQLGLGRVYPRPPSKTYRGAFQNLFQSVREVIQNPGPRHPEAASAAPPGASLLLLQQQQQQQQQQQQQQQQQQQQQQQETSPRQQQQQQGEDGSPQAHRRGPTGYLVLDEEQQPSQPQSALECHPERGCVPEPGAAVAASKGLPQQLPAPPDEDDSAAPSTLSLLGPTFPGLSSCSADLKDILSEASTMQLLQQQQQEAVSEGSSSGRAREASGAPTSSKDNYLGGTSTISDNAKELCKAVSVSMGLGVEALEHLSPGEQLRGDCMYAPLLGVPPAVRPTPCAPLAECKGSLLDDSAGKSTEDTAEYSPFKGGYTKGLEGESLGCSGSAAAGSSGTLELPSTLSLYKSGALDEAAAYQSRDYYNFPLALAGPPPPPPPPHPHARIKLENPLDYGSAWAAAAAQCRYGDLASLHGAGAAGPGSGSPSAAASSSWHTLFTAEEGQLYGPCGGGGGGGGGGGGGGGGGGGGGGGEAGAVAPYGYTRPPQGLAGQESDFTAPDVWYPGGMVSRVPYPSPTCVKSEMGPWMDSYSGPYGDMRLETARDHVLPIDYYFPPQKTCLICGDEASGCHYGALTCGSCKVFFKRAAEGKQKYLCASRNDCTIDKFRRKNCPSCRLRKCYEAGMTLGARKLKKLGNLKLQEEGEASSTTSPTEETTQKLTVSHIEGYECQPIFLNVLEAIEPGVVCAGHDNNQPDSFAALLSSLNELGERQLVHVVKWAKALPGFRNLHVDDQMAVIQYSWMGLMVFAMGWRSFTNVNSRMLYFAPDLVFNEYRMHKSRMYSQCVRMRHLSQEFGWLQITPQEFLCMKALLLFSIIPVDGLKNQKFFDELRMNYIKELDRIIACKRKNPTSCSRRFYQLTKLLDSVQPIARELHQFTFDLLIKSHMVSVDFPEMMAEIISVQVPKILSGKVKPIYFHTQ

Progesterone receptor [3] = biological target: T1, Progesterone receptor; assay: Agonistic activity to the human progesterone receptor (hPR)assayed in CV-1 cells in cotransfection assay.; assay type: functional, cell-based
Estrogen receptor = Estrogen receptor (Homo sapiens, UniProt Q92731+P03372); assay: Antagonistic activity was determined in Human estrogen receptor(hER) of CV-1 cells in cotransfection assay.; assay type: functional, cell-based
Androgen receptor [4] = biological target: T2, Androgen receptor; remark: listed apart in the source
[5] = biological target: T3, Progesterone receptor (Homo sapiens) (UniProt P06401); assay: Agonist efficacy for human progesterone receptor (hPR) was compared to that of progesterone (100%); assay type: functional
T3 sequence (whole entry): T1 sequence (P06401 whole entry)
Outline: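 Cotransfection assay in CV-1 cells transiently transfected by calcium phosphate coprecipitation with hPR plasmid, MTV-LUC reporter, pRS-β-Gal and filler DNA. Full dose–response curves from 10^-12 to 10^-5 M were run. […] Values are the mean of at least three experiments with triplicate determinations, or of two experiments, or a single experiment.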

Glucocorticoid receptor = biological target: T4, Glucocorticoid receptor (Homo sapiens, UniProt P04150)
T4 sequence (P04150 whole entry): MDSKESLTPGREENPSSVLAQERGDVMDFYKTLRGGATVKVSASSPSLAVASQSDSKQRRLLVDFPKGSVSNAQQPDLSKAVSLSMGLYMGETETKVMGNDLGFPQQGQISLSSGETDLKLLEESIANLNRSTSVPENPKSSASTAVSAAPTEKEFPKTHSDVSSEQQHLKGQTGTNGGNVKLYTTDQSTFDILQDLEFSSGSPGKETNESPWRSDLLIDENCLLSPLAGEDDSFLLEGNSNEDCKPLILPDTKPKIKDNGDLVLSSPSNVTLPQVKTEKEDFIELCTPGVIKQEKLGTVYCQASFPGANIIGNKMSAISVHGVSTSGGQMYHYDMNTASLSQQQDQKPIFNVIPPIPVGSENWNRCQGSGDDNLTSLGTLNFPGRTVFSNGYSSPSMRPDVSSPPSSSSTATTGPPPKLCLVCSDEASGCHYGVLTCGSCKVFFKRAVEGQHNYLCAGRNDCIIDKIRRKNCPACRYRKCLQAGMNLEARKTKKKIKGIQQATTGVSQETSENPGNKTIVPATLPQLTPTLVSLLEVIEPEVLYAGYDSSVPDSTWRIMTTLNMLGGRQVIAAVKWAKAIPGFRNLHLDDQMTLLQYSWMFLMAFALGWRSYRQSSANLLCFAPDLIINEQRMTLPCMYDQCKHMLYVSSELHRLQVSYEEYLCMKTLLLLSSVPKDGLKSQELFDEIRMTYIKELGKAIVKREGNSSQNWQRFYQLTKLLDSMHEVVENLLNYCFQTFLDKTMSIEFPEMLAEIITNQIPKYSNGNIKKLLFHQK

| SMILES | IC50 (Progesterone receptor [1]) [nM] | Ki (Androgen receptor [2]) [nM] | EC50 (Progesterone receptor [3]) [nM] | IC50 (Estrogen receptor) [nM] | IC50 (Androgen receptor [4]) [nM] | Efficacy [5] [%] | Ki (Glucocorticoid receptor) [nM] |
| --- | --- | --- | --- | --- | --- | --- | --- |
| CC1=CC(C)(C)Nc2ccc3c(c21)C(c1ccc(C)cc1)Oc1ccccc1-3 (stereo not drawn) | 250 | 2330 | 37 | 2395 | 1240 | 59 | 80 |
| CC1=CC(C)(C)Nc2ccc3c(c21)C(c1ccc(C)c(F)c1)Oc1ccccc1-3 (stereo not drawn) | > 10000 | 1580 | 16 | 1449 | 1220 | 83 | 60 |
| CC1=CC(C)(C)Nc2ccc3c(c21)C(c1ccc(Cl)c(Cl)c1)Oc1ccccc1-3 (stereo not drawn) | 720 | 5830 | 18 | 2632 | 946 | 66 | 59 |
| CC1=CC(C)(C)Nc2ccc3c(c21)C(c1cccc(Cl)c1)Oc1ccccc1-3 (stereo not drawn) | 930 | 1530 | 18 | 1480 | 253 | 76 | 58 |
| CC1=CC(C)(C)Nc2ccc3c(c21)C(c1ccc(Br)cc1)Oc1ccccc1-3 (stereo not drawn) | 3140 | > 10000 | 14 | > 10000 | 481 | 59 | 67 |
| CC1=CC(C)(C)Nc2ccc3c(c21)C(c1ccc(Cl)c(C)c1)Oc1ccccc1-3 (stereo not drawn) | > 10000 | 1860 | 14 | 1220 | 1430 | 68 | 147 |
| CC1=CC(C)(C)Nc2ccc3c(c21)C(c1cc(Cl)cc(Cl)c1)Oc1ccccc1-3 (stereo not drawn) | > 10000 | 2580 | 50 | > 10000 | 1090 | 57 | 100 |
| CC1=CC(C)(C)Nc2ccc3c(c21)C(c1cccc(C(F)(F)F)c1)Oc1ccccc1-3 (stereo not drawn) | > 10000 | 795 | 13 | 1537 | 315 | 96 | 44 |
| CC1=CC(C)(C)Nc2ccc3c(c21)C(c1ccc(Cl)c(F)c1)Oc1ccccc1-3 (stereo not drawn) | > 10000 | 1460 | 17 | 1449 | 2200 | 59 | 39 |
| CC1=CC(C)(C)Nc2ccc3c(c21)C(c1cc(C)cc(Br)c1)Oc1ccccc1-3 (stereo not drawn) | 1100 | 3500 | 17 | 1037 | 1240 | 65 | 42 |
| CC1=CC(C)(C)Nc2ccc3c(c21)C(c1ccc(Cl)cc1)Oc1ccccc1-3 (stereo not drawn) | 600 | 2680 | 14 | 1803 | 1550 | – | 152 |
| CC1=CC(C)(C)Nc2ccc3c(c21)C(c1cccc(Br)c1)Oc1ccccc1-3 (stereo not drawn) | 1140 | 2140 | 8 | 1095 | 401 | 77 | 34 |

— ChEMBL document CHEMBL1131454 (J Med Chem, 1998)
